Bioassay records (PubChem)
Sampled rows, rich in hits. Any-hit rate of the full collection: about 6.7%.
T cruzi repl – inhibitors of intracellular T. cruzi growth, primary screen, luminescence, NIH3T3 host cells | AID 1885, 2009 | inhibition, % (no concentration beside the values) | T. cruzi beta-gal in NIH3T3, 90 h | 300,000 compounds, 1.4% hits;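 active = mean inhibition across valid replicates above about 55%, limit read from the data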;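 note: signal also drops with host cell toxicity which is not excluded here; 0% = plate median of DMSO wells and 100% = zero luminescence signal; higher percent means less beta-gal luminescence so fewer parasites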
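Read-out: Parasite load inhibition, % | Test system: Mouse NIH/3T3 fibroblasts infected with β-gal-expressing T. cruzi Tulahuen C4 | Amount: 5,000 cells/well | Medium: DMEM, 2% fetal bovine serum | Signal: GalScreen β-gal luminescence, detergent lysis, 60 min | Timing: 3 h attach, ≥90 h co-culture | Also added: Tulahuen C4 trypomastigotes, 5000/well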
CHOP inh – inhibitors of CHOP promoter induction, primary screen, cell-based, unfolded protein response, luciferase reporter | 220,000 compounds, 3.8% hits | CHO-K1 CHOP-promoter luciferase, tunicamycin-induced, 15-18 h | inhibition, % at 10 µM | AID 2732, 2010;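 active = compounds that reduced the stress-induced luciferase reporter signal by more than about 70% of percent inhibition, limit read from the data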;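 note: 0% = tunicamycin plus vehicle and 100% = wells without tunicamycin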
PREPL inhibitor – PREPL enzyme inhibitors, primary screen, biochemical, fluorescence polarization. inhibition, % at 5.96 µM. Prolyl endopeptidase-like (Homo sapiens), Q4J6C6. recombinant PREPL, fluorescence polarization activity-based probe. 320,000 compounds, 0.68% hits; in the data active = inhibition above about 43%;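 note: 0% = enzyme with DMSO and 100% = wells lacking enzyme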
Target sequence (Q4J6C6 whole entry, looked up): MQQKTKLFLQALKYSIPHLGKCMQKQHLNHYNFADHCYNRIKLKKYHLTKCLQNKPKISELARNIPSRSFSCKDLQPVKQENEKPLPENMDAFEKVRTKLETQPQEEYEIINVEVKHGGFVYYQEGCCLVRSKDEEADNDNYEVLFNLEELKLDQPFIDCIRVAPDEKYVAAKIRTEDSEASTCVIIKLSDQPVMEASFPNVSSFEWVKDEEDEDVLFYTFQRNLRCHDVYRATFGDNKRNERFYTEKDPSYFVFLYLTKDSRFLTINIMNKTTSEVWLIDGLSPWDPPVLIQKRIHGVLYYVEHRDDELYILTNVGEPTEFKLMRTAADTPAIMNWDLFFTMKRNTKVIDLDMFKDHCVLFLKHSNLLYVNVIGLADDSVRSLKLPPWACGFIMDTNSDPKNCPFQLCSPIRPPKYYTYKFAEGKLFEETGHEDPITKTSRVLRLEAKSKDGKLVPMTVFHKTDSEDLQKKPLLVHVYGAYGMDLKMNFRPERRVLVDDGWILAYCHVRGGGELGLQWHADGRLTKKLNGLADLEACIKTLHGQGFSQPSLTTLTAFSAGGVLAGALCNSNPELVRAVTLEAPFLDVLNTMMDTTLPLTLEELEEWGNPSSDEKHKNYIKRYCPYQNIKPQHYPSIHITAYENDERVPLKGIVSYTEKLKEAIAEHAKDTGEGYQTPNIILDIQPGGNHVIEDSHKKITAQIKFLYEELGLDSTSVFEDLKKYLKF
CSC inhib – cancer stem cell viability inhibitors, primary screen, luminescence. cancer stem cell-like cells viability. inhibition, % at 7.5 µM. 300,000 compounds, 1.1% hits. AID 2717, 2010; in the data active = inhibition above about 75%; tested in HMLE shEcad cells
Beta cell apopt – inhibitors of cytokine-induced beta cell apoptosis, primary screen, luminescence; INS-1E cytokine-induced death, ATP luminescence, 48 h; percent of positive-control rescue, neutral wells zero; protection from apoptosis, % (no concentration beside the values); 300,000 compounds, 0.8% hits; AID 435005, 2010;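 active = Every replicate reaches about 75%, or at least half do and their mean reaches it too, limit read from the data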;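 note: 0% = cytokine-treated negative control wells and 100% = positive control rescue; higher means more ATP so stronger rescue from cytokine killing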
NR3A LBD binder – binders of NR3A ligand-binding domain, primary screen, biophysical, differential scanning fluorimetry, uHTS | Glutamate receptor ionotropic, NMDA 3A (GRIN3A) ligand-binding domain | 340,000 compounds, 2.5% hits | NR3A LBD differential scanning fluorimetry, Tm shift; 0% = protein alone, 100% = glycine-bound protein | Tm shift relative to glycine control, % at 25 µM | AID 1259313, 2017;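 active = melting temperature shift of at least 10% of the positive control shift, at one fixed dose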
Starred values were filed as active, the others as inactive.

What do the screens show for `CC(=O)Nc1ccc(/C(N=Nc2ccccc2)=N/N=C(N)N)cc1`?
NR3A LBD binder: -5

Results for Cc1occc1C(=O)/C(C#N)=C/c1ccc(O)c(Br)c1 ?
T cruzi repl: 3; PREPL inhibitor: 7; CSC inhib: 8; Beta cell apopt: -6; NR3A LBD binder: -6

Results for C/C(=N\NC(=O)c1ccccc1OCc1ccc(F)cc1)c1ccccn1 ?
PREPL inhibitor: -2; CSC inhib: 31; Beta cell apopt: 94*; NR3A LBD binder: 2

Results for Cc1cc(C(=O)CCl)c(C)n1CCc1ccc(Cl)cc1 ?
T cruzi repl: 62*; CHOP inh: -4; PREPL inhibitor: 3; CSC inhib: 116*; Beta cell apopt: 28; NR3A LBD binder: 1

Results for CC(C)(C)OC(=O)N[C@@H](Cc1ccccc1)C(=O)N1CCC(C(=O)N[C@@H](Cc2c[nH]c3ccccc23)C(=O)O)CC1 ?
T cruzi repl: 2; PREPL inhibitor: 0; CSC inhib: 1; Beta cell apopt: -1; NR3A LBD binder: 0

How did COc1cccc(/C=N/NC(=O)c2ccc(OCc3cccc(Br)c3)cc2)c1 do in these assays?
T cruzi repl: -5; CHOP inh: 3; PREPL inhibitor: 11; CSC inhib: 42; Beta cell apopt: 3; NR3A LBD binder: 29*

What do the screens show for `CCc1ccc(CN2CCCC(CCC(=O)N3CCN(c4ccccn4)CC3)C2)o1` (centres undefined)?
T cruzi repl: 59*; CHOP inh: 27; PREPL inhibitor: 36; CSC inhib: 6; Beta cell apopt: 13; NR3A LBD binder: -1

What do the screens show for `Cc1cccn2c(Nc3ccccc3)c(-c3ccccn3)nc12`?
T cruzi repl: 5; CHOP inh: -71; PREPL inhibitor: -13; CSC inhib: -6; Beta cell apopt: 78*; NR3A LBD binder: -2

How did Cc1ccccc1-n1c(SCC(=O)N/N=C/c2c(C)nn(-c3ccccc3)c2C)nc2ccccc2c1=O do in these assays?
T cruzi repl: 56*; CHOP inh: 34; PREPL inhibitor: 9; CSC inhib: 28; Beta cell apopt: 18; NR3A LBD binder: 20*

How did Nc1nonc1-n1nnc(C(=O)N/N=C/c2ccccc2F)c1-c1cccs1 do in these assays?
T cruzi repl: -4; PREPL inhibitor: 3; CSC inhib: -11; Beta cell apopt: -7; NR3A LBD binder: -7

Results for Cc1ccc(NC(=O)Nc2cccc(F)c2)nc1 ?
T cruzi repl: -5; CSC inhib: -10; Beta cell apopt: -5; NR3A LBD binder: 21*

What do the screens show for `O=C(c1cc(=O)[nH]c2ccccc12)N1CC=C(c2ccccc2)CC1`?
T cruzi repl: -5; PREPL inhibitor: -15; CSC inhib: -3; Beta cell apopt: 2; NR3A LBD binder: -2

Results for COCCCNCCOc1ccc(C(C)(C)c2ccccc2)cc1 ?
T cruzi repl: 61*; CHOP inh: 15; PREPL inhibitor: -36; CSC inhib: 38; Beta cell apopt: -1; NR3A LBD binder: -2

How did COc1ccc(C(=O)NC(=S)Nc2ccc([N+](=O)[O-])cc2C)cc1OC do in these assays?
T cruzi repl: 16; CHOP inh: 79*; PREPL inhibitor: 7; CSC inhib: 0; Beta cell apopt: 1; NR3A LBD binder: 28*

How did COc1cc(OC)cc(-c2sc3ccc(OC)cc3c2C#CCO)c1 do in these assays?
PREPL inhibitor: 3; CSC inhib: 102*; Beta cell apopt: -5; NR3A LBD binder: 2

How did CCOc1ccccc1Cn1c(=O)oc2ccc(C)cc21 do in these assays?
CHOP inh: 10; PREPL inhibitor: -21; CSC inhib: 2; Beta cell apopt: -1; NR3A LBD binder: -1

Results for Cc1ccccc1S(=O)(=O)Cc1ccc(C(=O)NCCN2CCN(Cc3ccccc3)CC2)o1 ?
T cruzi repl: 61*; CHOP inh: -7; PREPL inhibitor: -8; CSC inhib: -3; Beta cell apopt: 4; NR3A LBD binder: 0

Results for COc1ccc(CNC(=O)COC(=O)[C@H](Cc2c[nH]c3ccccc23)NC(=O)c2cccs2)cc1 ?
T cruzi repl: -11; CHOP inh: -4; PREPL inhibitor: 23; Beta cell apopt: -8; NR3A LBD binder: -3

What do the screens show for `CCCC(=O)NC(c1ccc(Cl)cc1)c1ccc2cccnc2c1O` (centres undefined)?
T cruzi repl: 65*; PREPL inhibitor: -3; CSC inhib: 106*; Beta cell apopt: 113*; NR3A LBD binder: -5

How did CC(C)S(=O)(=O)c1nsc2nc(=O)c(/C=C3\C=Nc4ccccc43)c(N)n12 do in these assays?
T cruzi repl: 4; CHOP inh: 5; PREPL inhibitor: 13; CSC inhib: -3; Beta cell apopt: 1; NR3A LBD binder: 23*

Results for O=C(CSC1=NS(=O)(=O)c2cc(F)ccc2N1)Nc1ccc(F)cc1 ?
T cruzi repl: -10; PREPL inhibitor: 1; CSC inhib: 8; Beta cell apopt: -2; NR3A LBD binder: -2

What do the screens show for `COc1cc(OC)cc(N(C(=O)c2snc(C(N)=O)c2N)C(C(=O)NCC2CCCO2)c2ccc(C)o2)c1` (centres undefined)?
T cruzi repl: 44; PREPL inhibitor: 7; Beta cell apopt: -1

How did CCOC(=O)C1=C(c2ccccc2)OC(N)=C(C#N)C1c1ccc(Br)s1 (centres undefined) do in these assays?
T cruzi repl: -5; CHOP inh: 82*; PREPL inhibitor: -12; CSC inhib: 1; Beta cell apopt: -3; NR3A LBD binder: -5

How did Cc1ccccc1OCC(O)CN1CCN(C)CC1 (centres undefined) do in these assays?
T cruzi repl: 63*; CHOP inh: 8; PREPL inhibitor: 0; CSC inhib: -9; Beta cell apopt: -5; NR3A LBD binder: 1

How did O=C(N/N=C/c1cccc(OCc2ccccc2)c1)c1ccc(Br)cc1 do in these assays?
T cruzi repl: -9; CHOP inh: -3; PREPL inhibitor: -11; CSC inhib: 14; Beta cell apopt: 8; NR3A LBD binder: 1

What do the screens show for `COc1cccc(-c2ccc(NC(=O)C3CCCN(Cc4nccn4C)C3)cc2)c1` (centres undefined)?
T cruzi repl: -10; PREPL inhibitor: 5; CSC inhib: -9; Beta cell apopt: -2; NR3A LBD binder: 1

What do the screens show for `O=C(N/N=C\c1cccc(Cl)c1)c1ccc(Cn2cc(Br)c([N+](=O)[O-])n2)o1`?
T cruzi repl: 54; CHOP inh: -30; PREPL inhibitor: 1; CSC inhib: 9; Beta cell apopt: 2; NR3A LBD binder: 12*

What do the screens show for `CC(OC(=O)CC1Sc2ccccc2NC1=O)C(=O)N(C)Cc1ccccc1` (centres undefined)?
NR3A LBD binder: -1

What do the screens show for `COC(=O)c1ccc(NC(=O)CSc2nncn2-c2ccccn2)cc1`?
T cruzi repl: -6; PREPL inhibitor: -4; CSC inhib: -25; Beta cell apopt: -2; NR3A LBD binder: 0
